Assay: Toxicity liver stage against HepG2, at 10uM
Format: cell-based
Parameters: test concentration 10 uM, cell line HepG2-A16-CD81EGFP
Details: human, HepG2-A16-CD81EGFP cells; read-out: INHIBITION
Method in brief: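 Uninfected HepG2-A16-CD81EGFP cells, 3 × 10^3 per well, 1536-well, plated on prespotted compound at 10 μM final, parasite-free screening media added to match infected plates; puromycin 10 μM positive, DMSO 0.5% negative; run in parallel with 48 h PbLuc assay at 37 °C, 5% CO2; viability by CellTiter-Glo luminescence, normalized to controls.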

Row | Structure (SMILES) | cytotoxicity at 10 µM [%]
1 | Cc1nc(N(C)C)nc(C)c1NC(=O)c1ccccc1C(F)(F)F | -1.94
2 | Cn1cnnc1S(=O)(=O)C1CCN(S(=O)(=O)c2ccc(Cl)s2)CC1 | -4.72
3 | CC(C)N(C)Cc1nnc2n1CCCN(C(=O)C1CCCO1)C2 (centres undefined) | 19
4 | CC(=O)NCc1noc2c1CN(Cc1cnn(C)c1)CC2 | -1.71
5 | Cc1cc(C)cc(CN2C[C@@H]3OCCN(S(=O)(=O)N(C)C)[C@@H]3C2)c1 | 8.28
6 | O=C(NC1CC1)N1CCc2ccc(=O)n(Cc3ccncc3)c2CC1 | -0.972
7 | CC(C)CN1C[C@H]2CCN(C(=O)NC3CCCC3)CC[C@H]2S1(=O)=O | 7.31
8 | O=c1[nH]c2c(c(=O)n1C1CCCCC1)CCC2Nc1ccc(Cl)cc1 (centres undefined) | 9.78
9 | CC(C)Cc1nc(OCC(=O)O)c(C#N)c2c1CCC2 | -5.93
10 | CN1CCN(C(=O)c2cc(NC(=O)c3ccccc3)n(C)n2)CC1 | 4.07
11 | O=C(NCCCO)c1nnsc1-c1ccccc1 | 7.47
12 | Cc1csc2c(C3CCN(CCCOc4ccccc4)CC3)nc(C)n12 | 1.63
13 | Cc1cc(C(=O)NCC(C)C)c2c(C3CCCN3)noc2n1 (centres undefined) | 7.05
14 | O=C1NC2(Cc3ccccc31)CN(CC1CCNC1)C2 (centres undefined) | 9.76
15 | OCc1c(Cl)ncn1-c1ccccc1 | -8.99
16 | NC(=O)CS(=O)(=O)Cc1csc(-c2ccccc2)n1 | -9.59
17 | CCCN1CCC(N(C)C(=O)c2cc(C)nc3cc(F)ccc23)CC1 | 0.906
18 | Cc1noc(C2CCCN(C(=O)c3cc(Cl)cn3C)C2)n1 (centres undefined) | 1.33
19 | Cc1nc(NCc2nnc(C)n2C)c2c(CC(C)C)csc2n1 | 9.56
20 | Cc1nc(CCCNC(=O)c2cc(F)ccc2O)n[nH]1 | -5.32
21 | CC(C)(C)CCCC(=O)Nc1ccnn1C1CCS(=O)(=O)C1 (centres undefined) | -9.92
22 | CCc1nc(C)c(C(C)N(C)CCc2ccncc2)s1 (centres undefined) | 23.5

Row | Structure (SMILES) | cytotoxicity at 10 µM [%]
23 | Cc1noc(C)c1CCC(=O)N1CCCCC1CNS(C)(=O)=O (centres undefined) | 8.71
24 | COc1ccc(NC(=O)CN2CCCCC2C2OCCO2)cc1 (centres undefined) | 30.9
25 | O=C(NC1CCN(C2CC2)CC1)NC1CCOc2ccc(Br)cc21 (centres undefined) | -3.43
26 | CN(Cc1ccco1)Cc1ccccc1CNC(=O)c1csnn1 | 7.88
27 | CCOCC(O)CN1CCN(C(=O)c2ccc(N(C)C)nc2)CC1 (centres undefined) | -5.18
28 | CN(Cc1cnn(C)c1)C(=O)c1ccnc(OC2CCC2)c1 | 3.82
29 | CCOc1nnc(CN(C)C2CCCN(c3ccc(C)nn3)C2)s1 (centres undefined) | 13.2
30 | COc1ccc2cc(CN(C)C(C)c3nc(C4CC4)no3)ccc2c1 (centres undefined) | 3.18
31 | Cn1ncc2c(=O)[nH]c(CN3CCCc4cc(F)cc(F)c43)nc21 | -1.76
32 | CCC(C)NC(=O)CS(=O)(=O)Cc1nc(-c2cccs2)no1 (centres undefined) | 2.04
33 | N#CCCN(Cc1ccccn1)Cn1cc(Cl)cn1 | 1.49
34 | CS(=O)(=O)NCC1(c2ccccc2Br)CC1 | -5.51
35 | CN(C)S(=O)(=O)NCC1(c2ccccc2Br)CC1 | 1.94
36 | CN(CC(=O)NCC(F)(F)F)Cc1nc2c(s1)CCCC2 | 19
37 | Cc1ccc(CNC(=O)c2c[nH]nc2NC(=O)C2CCC2)cc1 | 2.05
38 | Cc1nc(-c2ccccc2)n(CC(=O)NC(C2CC2)C2CC2)n1 | 11
39 | COc1ccc(CSc2nnc(N)n2C2CC2)cc1Cl | 0.00426
40 | CN1CCN(c2ncc(CNCCCc3cccc(F)c3)cn2)CC1 | -13.2
41 | CCOc1ccc(Cl)cc1NC(=O)N1CCC(n2cncn2)CC1 | 4.93
42 | Cc1cnc(NCc2ccc(S(=O)(=O)N(C)C(C)C)cc2)nc1C | 10.2
43 | CC(C)c1nc(CNC2CCN(C(=O)OC(C)(C)C)CC2)cs1 | -1.72
44 | Cc1cc(C(C)NCCN2CCC(N(C)C)CC2)c(C)s1 (centres undefined) | -0.85

Row | Structure (SMILES) | cytotoxicity at 10 µM [%]
45 | Cc1cc(NCCOCCS(C)(=O)=O)nc2ccccc12 | 4.4
46 | Nc1cc2c(nn1)CCN(C(=O)c1csc(-c3ccccc3)n1)C2 | -12.4
47 | NC(=O)CCCNC(=O)COc1ccccc1C(F)(F)F | 2.49
48 | O=C(C(CNCc1ccsc1)c1ccccc1)N1CCOCC1 (centres undefined) | -7.32
49 | Cc1cc(C)nc(N2CCN(C(=O)c3cc(Cl)c[nH]3)CC2)n1 | -4
50 | CCN(CC)c1ccc(NS(=O)(=O)c2cncc(F)c2)cn1 | -8.37
51 | Cn1cc(CN2CCC[C@]3(C[C@H](Oc4ccccn4)CO3)C2)cn1 | 5.44
52 | CC(C)(C)CC(=O)N1C[C@H]2CCN[C@H]2C1 | 4.19
53 | CNC(=O)[C@H]1C[C@@H]2CN(C(=O)c3cncc(C)c3)C[C@@H]2N1C | -107
54 | Cc1ccc(NC(=O)N2CCC3(CCC(C(=O)N(C)C)O3)CC2)cc1 (centres undefined) | -99.2
55 | NC(=O)Cn1ccnc1C1CCCN(Cc2ccccc2OC(F)F)C1 (centres undefined) | -22
56 | COCCc1ncc(CN2CCC3(CCCN(CC4CC4)C3)C2)cn1 (centres undefined) | -4.07
57 | Cc1ncsc1-c1nc(Cc2cccs2)nn1C1CCN(C)CC1 | -4.51
58 | CCc1cnc(C)nc1NCc1cnc2c(c1)CCC2 | 8.83
59 | COc1cc(CN2CC(=O)N(c3ccc(C)cc3)CC2C)cc(OC)c1 (centres undefined) | 1.28
60 | CN(CCc1noc(C2CC2)n1)C(=O)CCc1cc2n(n1)CCCNC2 | -0.645
61 | Cn1ccnc1CN1CCN(Cc2ccccc2)[C@@H]2CS(=O)(=O)C[C@@H]21 | -3.41
62 | Cc1ccc([C@@H]2CN(C(=O)c3ccsc3)C[C@H]2NC(=O)C2CC2)cc1 | 2.93
63 | Cc1cc(C)nc(NCc2nnc3n2CCCCC3)n1 | -10.6
64 | CCN(C)Cc1n[nH]c(=O)n1-c1ccc(C)c(C)c1 | 6.27
65 | Cc1cc(C)n(C2CCN(C(=O)CN3C(=O)CSc4ccccc43)C2)n1 (centres undefined) | -15.3
66 | CCN1CCCC(c2c(-c3ccccc3)ncn2Cc2cccnc2)C1 (centres undefined) | -6.75

Row | Structure (SMILES) | cytotoxicity at 10 µM [%]
67 | CC(C)C(C)N(Cc1cnc2ccccc2n1)Cc1ccco1 (centres undefined) | 14.7
68 | Fc1cccc(-c2cccc(N3CCC(NC4CCCOC4)CC3)c2)c1 (centres undefined) | 12
69 | CC(C)c1noc(Cn2ncn3cccc3c2=O)n1 | -4.1
70 | O=C(c1cc(F)cc(Cl)c1)N1CCN(CCO)[C@@H]2CS(=O)(=O)C[C@@H]21 | -2.24
71 | CCCc1cc(C(=O)N(C)Cc2cnn(-c3cccc(OC)c3)c2)[nH]n1 | -2.4
72 | COc1ccc(F)c(CN2CCCC3(CCN(S(C)(=O)=O)C3)C2)c1 (centres undefined) | -2.93
73 | CCN1CC2(CCC1=O)CCN(Cc1nncn1C(C)C)CC2 | 8.39
74 | COc1cccc(N2CCC(N3C[C@@H](NC(C)=O)[C@H](C(C)C)C3)CC2)c1 | -9.98
75 | Cc1ccc(C(=O)Nc2ccc(OC3CCN(C)CC3)cc2)c(C)c1 | 7.48
76 | COc1nccnc1N1CCN(Cc2ccc3c(c2)OCO3)C(=O)C1 | -1.65
77 | O=C(O)C(c1ccc2c(c1)OCCO2)N1CCCC1 (centres undefined) | -5.38
78 | O=C1CC2(CCN(CC3CCOC3)CC2)CN1Cc1cc(F)cc(F)c1 (centres undefined) | -18.9
79 | CN(c1ccc(C(=O)NCCCN2CCOCC2)c(Cl)c1)S(C)(=O)=O | -11.2
80 | Cc1nc(CN(C)C2CCCN(c3cccnn3)C2)nc2ccccc12 (centres undefined) | -0.164
81 | Cn1ncc2c(=O)[nH]c(CN(Cc3ccco3)C3CC3)nc21 | -9.8
82 | Cc1nccn1C1CCCN(C(=O)c2ccc3c(c2)OCCCO3)C1 (centres undefined) | -12.9
83 | CCn1c(CN2CCN(CCOC)CC2)nc2c(F)cccc21 | -9.86
84 | Cc1nc(C)n(CC2CCCN2Cc2nc(-c3ccsc3)no2)n1 (centres undefined) | -9.8
85 | CN(Cc1ccncc1)CC(c1cccs1)N1CCOCC1 (centres undefined) | -15.7
86 | COc1ccc(Cl)cc1NCC(=O)NCCc1ccccn1 | -8.26
87 | CC(C)CCN(C)C(=O)c1nc(S(C)(=O)=O)n2ccccc12 | -9.91
88 | CC(Cn1ccnc1)NC(=O)NCCc1ccccn1 (centres undefined) | -6.05

Row | Structure (SMILES) | cytotoxicity at 10 µM [%]
89 | COc1ccc(C2=CCN(C(=O)CN(C)CC(C)C#N)CC2)cc1 (centres undefined) | -9.52
90 | Cc1ccn(-c2ccc(C(=O)N3CCCC(n4ccnc4)C3)cc2)n1 (centres undefined) | -8.31
91 | CCN(Cc1cccc2c1OCO2)C(=O)Nc1ccncc1 | 2.58
92 | Cn1nc(C2CCN(C(=O)Cc3cccc(F)c3)CC2)c2cccnc21 | -0.439
93 | Fc1ccc(CN2CCCn3nnc(COCC4CC4)c3C2)cc1 | -109
94 | CO[C@@H]1CCN(Cc2cccs2)[C@@H]2CN(Cc3ccncc3)C[C@@H]21 | 3.93
95 | COc1cccc(CN2CCC3(CCN(c4ncc(F)cn4)CC3)C2)c1 | -0.664
96 | O=C(c1ccoc1)N1CCOC2(COCCN(c3ncccn3)C2)C1 (centres undefined) | -98.4
97 | COCCN1CCC2(COCCN(Cc3ccc4c(c3)OCO4)C2)C1 (centres undefined) | -0.234
98 | Cc1nc(COC[C@@H]2CC[C@H]3[C@H](CCN3c3ncccn3)O2)cs1 | 2.19
99 | OC1CCN(Cc2c(C3CCCNC3)[nH]c3ncccc23)CC1 (centres undefined) | -0.542
100 | CCN(CC)c1ccc2ccc(C(=O)N(CCOC)CCOC)cn12 | 1.15
101 | COc1cccc(CN2CCC3(COCc4cnc(N(C)C)nc43)C2)c1 (centres undefined) | 11.2
102 | CCS(=O)(=O)Nc1ccc2c(c1)C1(CCOCC1)CN2C | -107
103 | COc1ccc2ccccc2c1CNCC1CCS(=O)(=O)C1 (centres undefined) | 4.51
104 | Cc1ccc(NC2COC3(CCN(CC(C)C)CC3)C2)nn1 (centres undefined) | -1
105 | Cn1cc(-c2ncc3c(c2C(=O)O)CCN(CC2CC2)C3)cn1 | -104
106 | Cc1ccc(CN2C[C@@H]3CCCO[C@@H]3[C@H](NS(C)(=O)=O)C2)o1 | 5.16
107 | Cc1noc(C)c1CN1CCc2c(CNc3nccs3)n[nH]c2C1 | 5.28
108 | CS(=O)(=O)N1CCc2ccc(=O)n(CCN3CCCC3)c2CC1 | 0.108
109 | Cc1nnsc1CN1C[C@@H]2CC[C@H]1CN(Cc1ccccc1)C2 | 0.929

Source: ChEMBL document CHEMBL4513216, “Probing the Open Global Health Chemical Diversity Library for Multistage-Active Starting Points for Next-Generation Antimalarials” (ACS Infect Dis, 2020)
